{"data": "Measured values pooled from the literature", "target": "Serine/threonine-protein kinase Chk1 (CHEK1, Homo sapiens, UniProt O14757)", "One construct used (O14757 1-476)": "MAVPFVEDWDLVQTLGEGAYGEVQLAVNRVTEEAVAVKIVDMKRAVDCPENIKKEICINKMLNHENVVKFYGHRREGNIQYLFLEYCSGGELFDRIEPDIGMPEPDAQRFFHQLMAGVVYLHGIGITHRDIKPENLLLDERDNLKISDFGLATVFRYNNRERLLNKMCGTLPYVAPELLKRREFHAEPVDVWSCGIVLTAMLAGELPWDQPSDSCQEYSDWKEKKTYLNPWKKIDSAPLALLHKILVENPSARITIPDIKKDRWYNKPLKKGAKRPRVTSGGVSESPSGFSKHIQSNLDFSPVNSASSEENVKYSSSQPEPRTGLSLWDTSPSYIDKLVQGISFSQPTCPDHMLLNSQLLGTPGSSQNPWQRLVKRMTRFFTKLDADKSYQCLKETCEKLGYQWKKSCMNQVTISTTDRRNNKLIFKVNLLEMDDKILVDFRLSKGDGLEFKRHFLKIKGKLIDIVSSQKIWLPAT", "note": "Each line is one published result; the experiments were not run side by side."}
{"SMILES": "CC(C)(C)c1cc(C=C(C#N)C#N)cc(Br)c1O", "test": "enzyme activity, inhibitor", "setting": "0.5 µM", "measurement": "remaining activity", "value": "100%"}
{"SMILES": "Nc1ncc(-c2nc(N3CCOCC3)nc(N3CCOCC3)n2)c(C(F)F)n1", "test": "binding, competition with immobilised ligand", "setting": "10 µM", "measurement": "remaining binding", "value": "67%"}
{"SMILES": "O=c1[nH]c2ccccc2n1C1CCN(Cc2ccc(-c3[nH]c4cc5ncnc5cc4nc3-c3ccccc3)cc2)CC1", "test": "cell-free assay", "setting": "0.5 µM", "measurement": "remaining signal", "value": "107%"}
{"SMILES": "C#Cc1n[nH]c2c(-c3cn([C@@H](C)c4ccccc4)c(=O)[nH]c3=O)cc(F)cc12", "test": "enzyme activity, inhibitor", "setting": "0.1 µM", "measurement": "inhibition", "value": "-1.2%"}
{"SMILES": "Cc1nn(C)cc1-c1nc2c(N3CCN(Cc4ccc(Cl)cc4)CC3)c(Cl)cnc2[nH]1", "test": "binding, competition with immobilised ligand", "setting": "1 µM", "measurement": "remaining binding", "value": "100%"}
{"SMILES": "COc1cc(Nc2ncc(F)c(Nc3ccc4c(n3)NC(=O)C(C)(C)O4)n2)cc(OC)c1OC", "test": "binding, competition with immobilised ligand", "setting": "10 µM", "measurement": "inhibition", "value": "62%"}
{"SMILES": "Cn1cc(-c2cc(F)cc(N3CCn4c(cc5c4CCCC5)C3=O)c2CO)cc(Nc2ccc(N3CCN(C4COC4)CC3)cn2)c1=O", "test": "enzyme activity, inhibitor", "setting": "0.1 µM", "measurement": "inhibition", "value": "2%"}
{"SMILES": "C#Cc1n[nH]c2c(-c3cn([C@@H](C)c4ccccn4)c(=O)[nH]c3=O)cc(F)cc12", "test": "enzyme activity, inhibitor", "setting": "0.1 µM", "measurement": "inhibition", "value": "-3.2%"}
{"SMILES": "Cn1cncc1[C@@](O)(COc1ccc(C#N)cc1-c1ccc(OC(F)(F)F)cc1)c1ccc(C#N)cc1", "test": "cell-free assay, competition with immobilised ligand", "setting": "1 µM", "measurement": "remaining binding", "value": "100%"}
{"SMILES": "Cn1cc(-c2cccc(N3CCc4c(sc5c4CC(C)(C)C5)C3=O)c2CO)cc(Nc2ccncn2)c1=O", "test": "enzyme activity, inhibitor", "setting": "1 µM", "measurement": "inhibition", "value": "1%"}
{"SMILES": "COc1ncccc1-c1cnn2ccc(N3CCN(C(=O)OC(C)C)CC3)nc12", "test": "binding, competition with immobilised ligand", "setting": "1 µM", "measurement": "remaining binding", "value": "100%"}
